Measurements: article PMC6146878 (Molecules : A Journal of Synthetic Chemistry and Natural …, 2003)

Test: Interaction with DPPH
Procedure, shortened: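 DPPH 0.1 mM in absolute ethanol mixed with an equal volume of test compound in ethanol (0.1 mM); ethanol-only control. Kept at room temperature; absorbance at 517 nm recorded after 20 and 60 min. At least triplicate.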

Row | Structure (SMILES) | DPPH (0.1 mmol/L) 20min
1 | CC(=O)Oc1ccccc1C(=O)O [ASA, Acetyl salicylic acid] | 80.5%
2 | CC(Cc1ccc(O)c(O)c1)C(C)Cc1ccc(O)c(O)c1 (centres unmarked) [NDGA, nor-dihydroguaeretic acid] | 94%
